Test results from ChEMBL document CHEMBL3792385, “Identification and Evaluation of Antiepileptic Activity of C21 Steroidal Glycosides from the Roots of Cynanchum wilfordii” (2016).

What was measured:
Format in all cases: functional
[1] = test system: Mus musculus; test: Antiepileptic activity in KM mouse assessed as protection against maximal electroshock-induced seizures at 100 mg/kg, po administered 1 hr prior to electrical stimulation
Method in brief: (§1)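 Male KM mice, 20 ± 2 g, dosed orally; vehicle-treated group as control. Read-out is protection rate against maximal electroshock-induced seizures. Graded doses of 25, 50, 75, 100 and 150 mg/kg were used. ED50 and 95% confidence interval were fitted to the Hill equation.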

[2] = test system: Mus musculus; test: Antiepileptic activity in po dosed KM mouse assessed as protection against maximal electroshock-induced seizures administered 1 hr prior to electrical stimulation; method in brief: as §1
[3] = test system: Mus musculus; test: Antiepileptic activity in KM mouse assessed as protection against maximal electroshock-induced seizures at 150 mg/kg, po administered 1 hr prior to electrical stimulation; method in brief: as §1
[4] = test system: Mus musculus; test: Antiepileptic activity in KM mouse assessed as protection against maximal electroshock-induced seizures at 50 mg/kg, po administered 1 hr prior to electrical stimulation; method in brief: as §1
[5] = test system: Mus musculus; test: Antiepileptic activity in KM mouse assessed as protection against maximal electroshock-induced seizures at 75 mg/kg, po administered 1 hr prior to electrical stimulation; method in brief: as §1
[6] = test system: Mus musculus; test: Antiepileptic activity in KM mouse assessed as protection against maximal electroshock-induced seizures at 25 mg/kg, po administered 1 hr prior to electrical stimulation; method in brief: as §1
[7] = test system: Mus musculus; test: Antiepileptic activity in po dosed KM mouse assessed as protection against maximal electroshock-induced seizures administered 30 mins prior to electrical stimulation
Method in brief: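 Male KM mice (20 ± 2 g) were given compound orally, with a vehicle control group. Screening used 100 mg/kg, and dose–response series used 25, 50, 75, 100 and 150 mg/kg. The read-out was the percentage of mice protected from MES-induced seizures. ED50 and 95% confidence intervals were derived by Hill-equation fitting.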

Compound	inhibition in vivo at 100 mg/kg [1]	ED50 [2]	other results
CO[C@H]1C[C@H](O[C@@H]2[C@H](C)O[C@@H](O[C@H]3[C@@H](OC)C[C@H](O[C@H]4CC[C@@]5(C)C(=CC[C@]6(O)[C@@H]5C[C@@H](OC(=O)/C=C/c5ccccc5)[C@@]5(C)[C@]6(O)CC[C@@]5(O)C(C)=O)C4)O[C@@H]3C)C[C@@H]2OC)O[C@H](C)[C@H]1O	60%	95.3 mg/kg	
CO[C@H]1C[C@@H](O[C@H]2[C@H](C)O[C@H](O[C@H]3[C@@H](C)O[C@H](O[C@H]4[C@@H](OC)C[C@H](O[C@@H]5CC[C@]6(C)C(=CC[C@@]7(O)[C@H]6C[C@H](OC(C)=O)[C@]6(C)[C@@]7(O)CC[C@]6(O)C(C)=O)C5)O[C@@H]4C)C[C@H]3OC)C[C@H]2OC)O[C@H](C)[C@H]1O		> 200 mg/kg	
CO[C@H]1C[C@@H](O[C@H]2[C@H](C)O[C@H](O[C@H]3[C@@H](C)O[C@H](O[C@H]4[C@@H](OC)C[C@H](O[C@@H]5CC[C@]6(C)C(=CC[C@@]7(O)[C@H]6C[C@H](OC(=O)/C=C(\C)C(C)C)[C@]6(C)[C@@]7(O)CC[C@]6(O)C(C)=O)C5)O[C@@H]4C)C[C@H]3OC)C[C@H]2OC)O[C@H](C)[C@H]1O	40%	124 mg/kg	
CC[C@@H](C)C(=O)O[C@@H](C)[C@]1(O)CC[C@@]2(O)[C@]1(C)[C@H](OC(=O)/C=C/c1ccccc1)C[C@@H]1[C@@]3(C)CC[C@H](O[C@@H]4C[C@@H](OC)[C@@H](O[C@H]5C[C@H](OC)[C@H](O[C@H]6C[C@H](OC)[C@H](O[C@H]7C[C@@H](OC)[C@@H](O)[C@H](C)O7)[C@@H](C)O6)[C@H](C)O5)[C@H](C)O4)CC3=CC[C@]12O	90%	48.5 mg/kg	inhibition in vivo at 150 mg/kg [3]: 100%; inhibition in vivo at 50 mg/kg [4]: 50%; inhibition in vivo at 75 mg/kg [5]: 70%; inhibition in vivo at 25 mg/kg [6]: 20%
CO[C@H]1C[C@H](O[C@H]2[C@H](C)O[C@H](O[C@H]3CC[C@@]4(C)C(=CC[C@]5(O)[C@@H]4C[C@@H](OC(=O)/C=C/c4ccccc4)[C@@]4(C)[C@]5(O)CC[C@@]4(O)[C@H](C)OC(=O)c4cccnc4)C3)C[C@H]2OC)O[C@@H](C)[C@H]1O[C@H]1C[C@H](OC)[C@H](O[C@H]2C[C@@H](OC)[C@@H](O)[C@H](C)O2)[C@@H](C)O1	55.5%	88.1 mg/kg	
CO[C@H]1C[C@@H](O[C@H]2[C@H](C)O[C@H](O[C@H]3[C@@H](C)O[C@H](O[C@H]4[C@@H](OC)C[C@H](O[C@@H]5CC[C@]6(C)C(=CC[C@@]7(O)[C@H]6C[C@H](O)[C@]6(C)[C@@]7(O)CC[C@]6(O)C(C)=O)C5)O[C@@H]4C)C[C@H]3OC)C[C@H]2OC)O[C@H](C)[C@H]1O		> 200 mg/kg	
CO[C@H]1C[C@H](O[C@H]2[C@@H](OC)C[C@H](O[C@H]3CC[C@@]4(C)C(=CC[C@]5(O)[C@@H]4C[C@@H](OC(=O)/C=C(\C)C(C)C)[C@@]4(C)[C@]5(O)CC[C@@]4(O)C(C)=O)C3)O[C@@H]2C)O[C@@H](C)[C@H]1O[C@H]1C[C@H](OC)[C@H](O[C@H]2O[C@@H](CO)[C@H](O)[C@@H](O)[C@@H]2O)[C@@H](C)O1		> 200 mg/kg	
CO[C@H]1C[C@@H](O[C@H]2[C@H](C)O[C@H](O[C@H]3[C@@H](C)O[C@H](O[C@H]4[C@@H](OC)C[C@H](O[C@@H]5CC[C@]6(C)C(=CCC(=O)[C@H]6C[C@H](OC(=O)/C=C/c6ccccc6)[C@]6(C)C(=O)CC[C@]6(O)[C@@H](C)OC(C)=O)C5)O[C@@H]4C)C[C@H]3OC)C[C@H]2OC)O[C@H](C)[C@H]1O		> 200 mg/kg	
CO[C@H]1C[C@H](O[C@H]2CC[C@@]3(C)C(=CC[C@]4(O)[C@@H]3C[C@@H](OC(=O)/C=C(\C)C(C)C)[C@@]3(C)[C@]4(O)CC[C@@]3(O)C(C)=O)C2)O[C@H](C)[C@H]1O[C@@H]1C[C@@H](OC)[C@@H](O[C@H]2C[C@H](OC)[C@H](O[C@@H]3C[C@H](OC)[C@H](O[C@H]4O[C@@H](CO)[C@H](O)[C@@H](O)[C@@H]4O)[C@@H](C)O3)[C@@H](C)O2)[C@@H](C)O1		> 200 mg/kg	
CO[C@H]1C[C@@H](O[C@H]2[C@H](C)O[C@H](O[C@H]3[C@@H](C)O[C@H](O[C@H]4[C@@H](OC)C[C@H](O[C@@H]5CC[C@]6(C)C(=CC[C@@]7(O)[C@H]6C[C@H](OC(=O)/C=C/c6ccccc6)[C@]6(C)[C@@]7(O)CC[C@]6(O)C(C)=O)C5)O[C@@H]4C)C[C@H]3OC)C[C@H]2OC)O[C@H](C)[C@H]1O	70%	72.3 mg/kg	
CCOC(=O)Nc1ccc(NCc2ccc(F)cc2)cc1N [EZOGABINE]			ED50 [7]: 15 mg/kg
